Assay outcomes as filed in PubChem.
Only some compounds are listed: those with a hit (about 4.7% of all), similar ones and a draw of the others.
697 NFkB inh = lowers PMA/ionomycin-induced NF-kB signal in 697 B cells; inhibition, % at 4 µM; 330,000 tested, 0.33% active; 697 B-cell NF-kB luciferase reporter, 16 h; AID 435022; in the data active = inhibition above about 35%
aSyn UTR inh = 5' untranslated region of α-synuclein, MLPCN primary screen; AID 1813; alpha-synuclein 5'UTR reporter, inhibitor activity; 300,000 tested, 0.82% active; inhibition, % (tested at 7.5 µM); in the data active = inhibition above about 60%;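 also: H4 neuroglioblastoma cells stably carrying SNCA 5'UTR luciferase fusion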
IMP-1 inhibitor = blocks Pseudomonas aeruginosa IMP-1 metallo-beta-lactamase. purified IMP-1, nitrocefin hydrolysis, epi-absorbance fluorescence. inhibition, % at 5.6 µM. 290,000 tested, 0.45% active;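 active = inhibition above the mean plus 3 SD of all compounds in the same screening run, cut at about 4.5% in these data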
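System: purified recombinant IMP-1 beta-lactamase. Medium: Zinc- and detergent-supplemented HEPES buffer, pH 7.1. Compound: one 5.6 µM dose […]. Schedule: 15 min preincubation plus 25 min reaction at 25 °C. Technique: Epi-absorbance fluorescence, 480 nm excitation, 530 nm emission.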
VIM-2 inhibitor = blocks Pseudomonas aeruginosa VIM-2 metallo-beta-lactamase. purified VIM-2, nitrocefin hydrolysis, epi-absorbance fluorescence. inhibition, % at 5.6 µM. 290,000 tested, 0.89% active. AID 1527;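 active = inhibition above the mean of all tested compounds plus 3 SD, cutoff set per screening run, cut at about 7.5% in these data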;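 also: red hydrolysis product quenches plate fluorescence so inhibitors raise well fluorescence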
Jurkat NFkB inh = inhibitors of the PMA/ionomycin-induced NF-kB reporter in Jurkat cells | PMA/ionomycin-induced NF-kB luciferase reporter, luminescence | inhibition, % at 4 µM | 330,000 tested, 0.53% active; in the data active = inhibition above about 50%
Mdm2-MdmX inh = disrupts the human Mdm2-MdmX interaction | SaOS-2 split-luciferase Mdm2/MdmX complementation, luminescence | O15151+Q00987 | inhibition, % at 8 µM | 330,000 tested, 3% active | AID 485346;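 active = inhibition of at least 50% at 8 µM in the primary screen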
Mdm2 MdmX conf = human Mdm2/MdmX binding inhibition, confirmed; shares compounds with Mdm2-MdmX inh; luminescent assay; inhibition, % at 8 µM; 10,000 tested, 55% active; AID 489028; in the data active = inhibition above about 40%
Full FLuc ctr = inhibits full-length luciferase, flagging false Mdm2/MdmX hits | shares compounds with Mdm2-MdmX inh | SaOS-2 full-length luciferase counterscreen, luminescence | inhibition, % at 8 µM | 6,200 tested, 77% active | AID 504607;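 active = mean inhibition at 8 µM reaching about 37%, which flags the compound as non-specific, limit read from the data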;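 also: p53-null SaOS-2 cells with luciferase driven by a doxycycline-inducible promoter; compound on cells about two nights before reading with doxycycline added after day one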
A number is an active result; i = inactive; ? = inconclusive; nt = not tested or not shown.

SMILES | 697 NFkB inh | aSyn UTR inh | IMP-1 inhibitor | VIM-2 inhibitor | Jurkat NFkB inh | Mdm2-MdmX inh | Mdm2 MdmX conf | others
COc1ccc(C(=O)Nc2ccccc2C(=O)NC(C(=O)NCc2ccco2)C(C)C)cc1 (configuration not stated) | i | i | i | i | i | 74 | i
CC(C)Cn1c(=O)c(C(=O)Nc2ccccc2S(N)(=O)=O)c(O)c2ccccc21 | i | i | i | i | i | 63.5 | 60.3 | Full FLuc ctr=i
CC(C)(C)OC(=O)CNC(=O)c1[nH]cnc1C(=O)Nc1ccc(CNC(=O)OC(C)(C)C)cc1 | i | i | nt | nt | i | 63 | 54 | Full FLuc ctr=74
CCOC(=O)N1CCC(NC(=O)CSCc2nc(-c3ccc(OCC)cc3)oc2C)CC1 | i | i | i | i | i | i | nt
O=C(OCCOc1cccc(Cl)c1)c1cc(S(=O)(=O)N2CCOCC2)ccc1F | i | i | nt | nt | i | i | nt
O=C(CCS(=O)(=O)c1ccccc1)Nc1nc(-c2ccc(F)cc2)cs1 | i | i | i | i | i | 60 | 43 | Full FLuc ctr=53
Cc1cc(NC(=O)OC2CCCCC2)ccc1[N+](=O)[O-] | i | i | i | i | i | i | nt
Cc1nn(C)c(C)c1NC(=O)CSc1nc(C2CC2)nc2c1cnn2-c1ccccc1 | i | i | i | i | i | i | nt
O=C(C1=C(O)C(=O)N(c2ncccn2)C1c1ccc(F)cc1)c1ccco1 (configuration not stated) | i | i | i | i | i | i | nt
COc1ccc(-c2noc(N3CCC(C(=O)Nc4cc(OC)c(OC)c(OC)c4)CC3)n2)cc1 | i | i | i | i | i | i | nt
COc1ccc(Nc2oc(COc3ccccc3F)nc2C#N)cc1 | i | i | i | i | i | i | nt
COc1ccc(C(=O)NCC(=O)NCc2ccncc2)cc1 | i | nt | nt | nt | i | i | nt
O=C1N/C(=C\c2ccc(N3CCOCC3)c(F)c2)C(=O)N1Cc1ccccc1 | i | i | i | i | i | 73 | 40 | Full FLuc ctr=74
Cc1cccc(C)c1NC(=O)COC(=O)CN1C(=O)C2CCCCC2C1=O (configuration not stated) | i | nt | nt | nt | i | i | nt
COC(=O)c1ccccc1C(=O)N1CCCC(C(=O)c2cc(F)ccc2F)C1 (configuration not stated) | i | i | i | i | i | i | nt
COc1ccc(-n2c(=S)[nH]c3ccccc32)cc1 | i | i | i | i | i | i | nt
CCOc1ccc(S(=O)(=O)N2CCCCC2)cc1NC(=O)CN1C(=O)NC(CC)(c2ccccc2)C1=O (configuration not stated) | i | i | i | i | i | i | nt
Clc1ccccc1/C=C/c1nc(-c2ccccn2)no1 | i | 104 | i | i | i | 66 | 54 | Full FLuc ctr=95
CC1CCN(S(=O)(=O)c2ccc(C(=O)Nc3nnc(-c4ccco4)o3)cc2)CC1 | i | ? | i | i | i | 54 | 48 | Full FLuc ctr=i
N/C(=N\OC(=O)C12CC3CC(CC(C3)C1)C2)c1ccccn1 | i | i | i | i | i | i | nt
Cc1ccc(NC(=O)N2CCCc3ccccc32)cc1 | i | i | i | i | i | i | nt
COc1ccccc1CN1CC(C(=O)NCCCc2ccc(F)cc2)CCC1=O (configuration not stated) | i | i | i | i | i | i | nt
CC(=O)Nc1ccc(NC(=O)c2nc(S(=O)(=O)Cc3cccc(C)c3)ncc2Cl)cc1 | i | i | i | i | i | 86 | 66 | Full FLuc ctr=51
O=C(Nc1ccc2ccccc2c1)c1cc(F)c(F)cc1Cl | i | i | i | i | i | i | nt
Cc1cccc(NC(=O)CSc2nc3ccccc3c(=O)n2C)c1 | i | i | i | i | i | i | nt
SMILES | 697 NFkB inh | aSyn UTR inh | IMP-1 inhibitor | VIM-2 inhibitor | Jurkat NFkB inh | Mdm2-MdmX inh | Mdm2 MdmX conf | others
CC(=O)c1ccc(-c2ccc(C(=O)Nc3nc(-c4ccccn4)cs3)o2)cc1 | i | nt | nt | nt | i | 91 | 86 | Full FLuc ctr=40
Cc1ccc(-c2cc(C(=O)N3CCN(c4ccccc4O)CC3)c3ccccc3n2)cc1 | i | i | nt | nt | i | 57 | i
COc1ccc(C(=O)Nc2nc3ccccc3s2)cc1OC | i | i | i | i | i | i | nt
CSCC[C@H](N)C(=O)N1CCC(C(=O)N[C@H](C)C(=O)Nc2ccc(C(C)C)cc2)CC1 | i | i | i | i | i | i | nt
CCCc1c(C(=O)Nc2ccc(F)cc2C)cnn1-c1ccccc1 | i | i | i | i | i | i | nt
CC/C(=C(\c1ccc(O)cc1)c1ccc(OCCN(C)C)cc1)c1ccccc1 | i | i | i | i | i | 93 | i | Full FLuc ctr=61
COc1cc(C(=O)O/N=C(\N)c2ccc([N+](=O)[O-])cc2)cc(OC)c1OC | i | i | i | i | i | 75 | i | Full FLuc ctr=95
COc1cccc(/C=C2\SC(=S)N(CCC(=O)NNC(=O)c3ccccc3OC)C2=O)c1 | i | i | i | i | i | i | nt
COC(=O)c1ccc(NC(=O)CNC(=O)c2sc3ccccc3c2Cl)cc1 | i | nt | nt | nt | i | 94.3 | 49.0 | Full FLuc ctr=93.5
Cc1nn(CC(=O)NC(=O)NC2CCCCC2C)c(=O)c(C#N)c1C (configuration not stated) | i | i | nt | nt | i | i | nt
COc1ccc(Cl)cc1NC(=O)Cn1cccc1 | i | i | i | i | i | i | nt
CCCCN1CC(=O)N2[C@H]3c4cc(Cl)ccc4OC[C@@H]3[C@H](c3ccccc3)[C@]2(C)C1=O | i | nt | nt | nt | i | i | nt
O=C(Nc1nc(-c2ccccn2)cs1)c1ccc([N+](=O)[O-])o1 | i | i | i | i | i | 77 | 68 | Full FLuc ctr=37
Cn1c(SCC(=O)Nc2ccccc2)nc2c([nH]c3ccccc32)c1=O | i | i | i | i | i | 66.5 | i
CCOC(=O)COn1c(=O)c(-c2ccc(OC)cc2)[n+]([O-])c2ccccc21 | i | i | i | i | i | i | nt
COc1cccc(OCC(O)CNC2CCCC2)c1 (configuration not stated) | i | i | i | i | i | i | nt
Cc1cccc(C(=O)O/N=C(\N)c2ccc(Br)cc2)c1 | i | i | i | i | i | 50.6 | i
CCOc1ccc(-c2cc(C(=O)Nc3ccc4c(c3)OCCO4)c3ccccc3n2)cc1 | i | i | i | i | i | 50 | 40 | Full FLuc ctr=97
Cc1ccc(S(=O)(=O)N2CCN(C(=O)COC(=O)Cc3cccc(C(F)(F)F)c3)CC2)c(C)c1 | i | i | nt | nt | i | i | nt
CSCC(=O)NC1CCCc2c1cnn2-c1cc(F)cc(F)c1 (configuration not stated) | i | i | i | i | i | i | nt
COc1ccc(/C=N/Nc2nnc(-c3ccccc3)c(=O)[nH]2)cc1 | i | i | i | i | i | 75.7 | i
COc1cc(/C=N\NC(=O)c2ccc(C)nc2)ccc1OC(=O)c1ccc2c(c1)OCO2 | i | i | i | i | i | i | nt
